Legend:
[1] = system: BEL-7402 human hepatoma cells; experiment: BEL-7402 human hepatoma xenograft model; format: in vivo, nude mice
H22 mouse hepatoma cells = experiment: H22 hepatoma xenograft model; format: in vivo, Kun Ming (KM) mice
Summary of the method: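 Kun Ming mice (eight/group) received 2×10^5 H22 hepatoma cells sc in the right armpit. Test compound (5, 15, 45 mg/kg) or adriamycin (2 mg/kg) in HS-15/N,N-dimethylformamide (1:1 v/v) was injected ip. Mice were weighed twice weekly and killed by cervical dislocation, and tumors were weighed. Inhibition (%) = (mean control tumor weight − mean treated)/mean control × 100.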

[2] = system: bone marrow polychromatic erythrocytes; conditions: 15 mg/kg, similar experiment conditions; cited from earlier work
[3] = cited from earlier work

inhibition of body weight of mice ([1]; BEL7402 xenografts): 33.3%
inhibition of body weight of mice (H22 mouse hepatoma cells; H22 xenografts): 25.1%
SMILES: COc1cccc2c1C(=O)c1c(O)c3c(c(O)c1C2=O)C[C@@](O)(C(=O)CO)C[C@@H]3O[C@H]1C[C@H](N)[C@H](O)[C@H](C)O1 [ADM, adriamycin]
inhibitory rate ([1]; 2 mg/kg ip, BEL-7402 xenografts): 73.5%
changes in body weights versus vehicle group ([1]; BEL-7402 xenografts, 3 weeks): significantly reduced
inhibitory rate of cancer growth (H22 mouse hepatoma cells; 2 mg/kg ip): 51.9%
influence on body weights of mice (H22 mouse hepatoma cells; H22-bearing mice): much more loss of body weight
induction of micronuclei [2]: induce large amounts of micronuclei
bioavailability after oral administration [3]: poor bioavailability

Reference: paper PMC4207554 (Drug Design, Development and Therapy, 2014)
